Hits are enriched below; roughly 2.9% of the tested compounds scored in any of these assays.
PG9 Ab binder: small molecules binding HIV-1 gp120 antibody PG9. actives 0.43% (n = 360,000). TR-FRET gp120-PG9 antibody binding. inhibition, % at 6.7 µM; in the data active = inhibition above about 8.5%
Rev-erbA mod: modulators of human Rev-erb alpha DNA binding; activity, % at 10 µM; Rev-erbα–FITC-DNA binding, fluorescence polarization, 90 min; actives 0.79% (n = 370,000);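 active = activity above about 14%, limit read from the data; passing the limit was not always enough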;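 also: 0% = DMSO wells with 35 nM protein and 100% = DMSO wells with 750 nM protein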
Target sequence (P20393 whole entry, looked up): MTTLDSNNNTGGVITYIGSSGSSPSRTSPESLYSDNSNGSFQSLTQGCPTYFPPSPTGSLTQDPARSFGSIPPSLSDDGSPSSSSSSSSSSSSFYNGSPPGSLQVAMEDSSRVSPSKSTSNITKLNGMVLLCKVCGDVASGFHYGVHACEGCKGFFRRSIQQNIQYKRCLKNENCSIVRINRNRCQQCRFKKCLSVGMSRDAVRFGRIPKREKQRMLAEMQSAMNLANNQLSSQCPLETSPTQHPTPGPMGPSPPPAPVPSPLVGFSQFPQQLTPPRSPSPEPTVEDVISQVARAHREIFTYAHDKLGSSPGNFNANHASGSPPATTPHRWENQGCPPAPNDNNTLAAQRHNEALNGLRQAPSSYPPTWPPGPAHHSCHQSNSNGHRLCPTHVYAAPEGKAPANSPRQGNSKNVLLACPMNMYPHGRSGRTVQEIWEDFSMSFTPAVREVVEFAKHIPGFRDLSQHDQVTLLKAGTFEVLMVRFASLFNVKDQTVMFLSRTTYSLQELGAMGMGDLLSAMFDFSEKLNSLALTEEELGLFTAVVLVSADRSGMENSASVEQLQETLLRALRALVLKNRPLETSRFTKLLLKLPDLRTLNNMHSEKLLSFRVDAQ
MIN6 prolif: induces beta-cell replication in MIN6 cells; MIN6 cells proliferation, ATPlite luminescence, 48 h; cells starved in 0.2% serum; 100% = growth in 10% serum; proliferation, % at 10 µM; actives 0.29% (n = 330,000); AID 2380;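 active = compounds whose signal lies at least 3.5 SD above the mean of all wells on their plate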;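 also: 0% = DMSO-treated cells in low-serum medium and 100% = 10% serum control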
iPSC survival up: enhancers of human iPSC single-cell survival. hiPSC single-cell survival, ATPlite luminescence; 100% = ROCK inhibitor wells, 0% = DMSO. survival enhancement, % at 20 µM. actives 0.044% (n = 360,000). AID 602274; in the data active = survival enhancement above about 18%;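 also: cells exposed to compounds for 16 hours before the ATP read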
T cruzi inh: blocks replication of Trypanosoma cruzi. T. cruzi beta-gal in NIH3T3, luminescence, 90 h. actives 1.4% (n = 300,000). inhibition, % (test concentration not listed);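 active = mean inhibition across valid replicates above about 55%, limit read from the data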;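 also: signal also drops with host cell toxicity which is not excluded here; 0% = plate median of DMSO wells and 100% = zero luminescence signal; higher percent means less beta-gal luminescence so fewer parasites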
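System: Mouse NIH/3T3 fibroblasts infected with β-gal-expressing T. cruzi Tulahuen C4 | Quantity: NIH/3T3 cells, 5,000 per well | Reagent: 5000 reporter trypomastigotes per well | Dosing: Compound pinned at 50 nL/well, DMSO | Schedule: 3 h host attachment, then at least 90 h co-culture | Detection: GalScreen luminescence, 60 min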
H9c2 TAG inh: inhibitors of triacylglycerol accumulation. H9c2 cells, Nile Red lipid (TAG) fluorescence; cells loaded with 200 µM oleic acid. inhibition, % at 12.5 µM. actives 0.66% (n = 230,000). AID 651582;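 active = pattern-corrected inhibition of lipid staining of at least 50% with the nuclear-stain viability signal not falling by more than 50%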;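 also: 0% = DMSO wells and 100% = triacsin C control wells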
* hit, by the source's call; / = no result shown; ! = repeats disagree.

SMILES | PG9 Ab binder | Rev-erbA mod | MIN6 prolif | iPSC survival up | T cruzi inh | H9c2 TAG inh
CCN(Cc1ccccc1)S(=O)(=O)c1cc2[nH]c(=O)c(=O)[nH]c2cc1C | 0 | 12 | -4 | 0 | -16 | 6
O=[N+]([O-])c1cc(CN2CCCC2)ccc1Sc1ccc(Cl)cc1 | 1 | 0 | -5 | 1 | 62* | 8
O=C(COc1ccccc1)N/N=C/c1ccc([N+](=O)[O-])o1 | 0 | 1 | -6 | -1 | 83* | /
Cc1ccccc1Oc1ccc2c(c1)[C@@H]1C[C@H](N(C)C(=O)c3ccco3)[C@H]([C@H](C)O)C(=O)N1CC2 | -2 | -7 | / | 4 | / | 9
CCCCCCCCCC[n+]1cccc2c3ccccc3ccc21 | 0 | -7 | / | -3 | 70* | 31
COc1ccc2oc(C(=O)Nc3nc(-c4ccccn4)cs3)c(C)c2c1 | 4 | 3 | -6 | 0 | 70* | 17
c1ccc(Cn2nnnc2C(c2cccnc2)N2CCN(c3ccccc3)CC2)cc1 (centres undefined) | 0 | 4 | -3 | 2 | 81* | /
Cc1cc(-c2cn3ccccc3n2)c(C)n1-c1ccccc1 | 0 | -1 | -6 | -3 | 62* | -2
O=C1C(Cl)=C(Nc2ccc3cn[nH]c3c2)C(=O)c2ccccc21 | -13 | 12 | / | 15 | 59* | /
N#Cc1ccc(C23CC4(C2)[C@H](CN(P(=O)(c2ccccc2)c2ccccc2)[C@@H]4c2ccccc2)C3c2ccc(Cl)nc2)cc1 (some centres undefined) | / | / | -8 | -3 | 47 | 51*
COc1cc(/C=C2\SC(=S)N(NC(=O)c3cccnc3)C2=O)ccc1O | -8 | 16 | 0 | 0 | -5 | -21
NC(=S)N/N=C/c1ccc(C23CC4CC(CC(C4)C2)C3)cc1 | / | / | -4 | / | 77* | /
O=S(=O)(NCC(c1cccnc1)N1CCN(c2ccc(F)cc2)CC1)c1ccccc1 (centres undefined) | 0 | -4 | 2 | -2 | 59* | /
CC(C)CN(C(=O)CN(C)S(=O)(=O)c1ccc(Cl)cc1)C1CCS(=O)(=O)C1 (centres undefined) | -1 | -1 | 1 | 1 | 0 | 8
Cc1cc(NCCCCCCCNc2cc(C)nc3cc([N+](=O)[O-])ccc23)c2ccc([N+](=O)[O-])cc2n1 | 13* | -4 | / | -3 | / | 46
C[C@@H]1CN([C@H](C)CO)C(=O)c2c(c3ccccc3n2C)-c2ccccc2CO[C@H]1CN(C)Cc1ccccc1 | -2 | 0 | / | 0 | / | 34
O=[N+]([O-])c1ccc(COc2ccc(-c3[nH]ncc3-c3ccc(Cl)cc3)c(O)c2)cc1 | -4 | 3 | -7 | 0 | 38 | /
O=C(COc1ccc([N+](=O)[O-])cc1)Nc1cc(S(=O)(=O)N2CCCCC2)ccc1N1CCCCC1 | -1 | -6 | -1 | 1 | 26 | 15
Cc1ccccc1Cn1c(=N)n(CC(=O)c2ccc([N+](=O)[O-])cc2)c2ccccc21 | -3 | 1 | / | -1 | / | -13
O=C(Nc1ccc(NC(=O)c2cccc([N+](=O)[O-])c2)cc1)c1cccc([N+](=O)[O-])c1 | -2 | 5 | -1 | 0 | 19 | 12
Cc1cc(C)c(-c2csc(NC(=O)COC(=O)c3ccc4c(c3)OCO4)n2)c(C)c1 | 1 | -1 | -5 | -1 | 55* | /
COc1ccc2c(c1)CCC1=C2NC(=S)NC1c1ccc(N(C)C)cc1 (centres undefined) | -1 | 5 | -6 | 0 | 66* | -62
CC(C)N(CCn1c(SCC(=O)N2CC(=O)Nc3ccccc32)nc2ccccc2c1=O)C(C)C | 1 | 6 | -2 | 0 | 69* | 14
CC(C)(C)c1cc(/C=C2\NC(=O)NC2=O)cc(C(C)(C)C)c1O | 0 | -1 | -4 | 0 | 11 | /
O=C(c1cc2nc(-c3ccc(F)cc3)cc(C(F)(F)F)n2n1)N1CCCCC1c1cccnc1 (centres undefined) | 0 | -6 | -7 | 1 | 95* | -13
Cc1ncc(CN2CCCC(C(=O)Nc3ccc(-n4ccnc4C)cc3)C2)cn1 (centres undefined) | -4 | 3 | 1 | 0 | -11 | /
COC(=O)Cc1ccc(NC(=O)c2ccc(C(C)(C)C)cc2)cc1 | 1 | 1 | -6 | -4 | 13 | 72*

Screens as filed in PubChem.
